Data on three compounds can be found in publication PMC11656380 (ACS Omega, 2024).

Data set [1] concerns HPB-ALL cells. In words: Proliferation, total cell count over 3 days. It counts as cell-based, human. The following applies: 15 μM DAPT, 100 μM Tat-Ram13 or 100 μM Tat-mRam13.
In data set [2] the test system is CCRF-CEM cells. In words: Time course of cell death, trypan blue exclusion assay. It counts as cell-based, human. The following applies: up to 24 h. The procedure, abridged: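 CCRF-CEM cells in complete RPMI-1640 (10% fetal calf serum, 5% CO2) were exposed to test peptide, control peptide or etoposide at the indicated concentrations, sampled over up to 24 h, and scored for viable cells by trypan blue exclusion.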

Data set [3] has as its system CCRF-CEM cells. In words: Cell morphology, phase-contrast and DNA. The format is cell-based, human. The following applies: 100 μM Tat-Ram13 or 30 μM etoposide, 24 h. The procedure, abridged:
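Cells were seeded at 5×10^5 per well in glass-bottom dishes and incubated with or without test compound. They were then stained with Hoechst 33342 for 10 min and imaged by fluorescence or confocal microscopy.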

The subject of data set [4] is caspase-3 in CCRF-CEM cells. In words: Western blot of caspase-3 cleavage. It counts as cell-based, human. The note with it: 100 μM Tat-Ram13 or 30 μM etoposide. The procedure, abridged:
(§1)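 CCRF-CEM cells (1×10^6) were treated with 100 μM test peptide, or with etoposide, for the indicated time. Cells were washed in ice-cold PBS and lysed in RIPA buffer with protease inhibitors. Lysate (25 μg) was run on SDS-PAGE and blotted to PVDF, then blocked in 5% skim milk/PBS-0.1% Tween 20 for 30 min. Primary antibodies (1:1000; β-actin 1:10,000) were applied overnight at 4 °C, then HRP secondary for 1 h at 4 °C, with chemiluminescent detection.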
(In general: In western blotting, separated proteins are transferred to a membrane and probed.)

Data set [5] deals with PARP-1 in CCRF-CEM cells. The experiment in a line: Western blot of PARP-1 cleavage. The note with it: 100 μM Tat-Ram13 or 30 μM etoposide. It counts as cell-based, human. The method in brief:
as §1

Data set [6] deals with CCRF-CEM cells. In words: HMGB1 release, Western blot. The format is cell-based, human. The following applies: Western blot of supernatant and pellet, etoposide 24 h.
Data set [7] deals with CCRF-CEM cells. In words: WST-8 cell viability assay. The format is cell-based, human. The note with it: CCRF-CEM (Figure 7B). The procedure, abridged:
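Cells at 5×10^4 cells/100 μL in complete medium (RPMI-1640, 10% fetal calf serum, 10 U/mL penicillin G, 10 μg/mL streptomycin) were exposed to various concentrations of test peptide in a 5% CO2 incubator for 24 h. WST-8 was added, and absorbance at 450 nm was read 1–2 h later. Viability was relative to an HBSS-added control (100%). Data are means ± SD.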
A general note: Tetrazolium dyes change colour on reduction, which living cells bring about.

Data set [8] deals with interactions between NICD and CSL. The note with it: human cell lysates; cited from earlier work.

Entries after “also recorded” stand apart in the source; their conditions may differ.

For the compound `C[C@H](NC(=O)Cc1cc(F)cc(F)c1)C(=O)N[C@H](C(=O)OC(C)(C)C)c1ccccc1` [DAPT], the “cell proliferation (total cell count)” value in data set [1] is on record as “significant reduction in proliferation”.
`COc1cc([C@@H]2c3cc4c(cc3[C@@H](O[C@@H]3O[C@@H]5CO[C@@H](C)O[C@H]5[C@H](O)[C@H]3O)[C@H]3COC(=O)[C@H]23)OCO4)cc(OC)c1O` [etoposide]: in data set [2], the “time course of cell death” value was “occurred more slowly”. The cell morphology entry in data set [3] is “membrane blebbing and DNA fragmentation”. Also, the caspase-3 cleavage result in data set [4] is on record as “did produce the cleaved fragment”. Further, the “cleavage of PARP-1 fragments (89 kDa)” value in data set [5] is listed as “as etoposide did”. For the same compound, in data set [6], the “HMGB1 release into the culture supernatant” value was “released very little HMGB1”.
For the compound RRQHGQLWFPEGF [Ram13], the “cytotoxicity, role of the cell-penetrating part” value in data set [7] was “inactive; also recorded: lost its cytotoxicity”. Also, the “disruption of NICD-CSL interaction” value in data set [8] was “effectively disrupted interactions between NICD and CSL”.
